From PubChem BioAssay
Only some compounds are listed: those with a hit (about 1.7% of all), similar ones and a draw of the others.
CAL PDZ FP-1: inhibitors of human CAL PDZ peptide binding. Q9HD26. purified CAL PDZ, TMR-peptide fluorescence polarization, 1 h. inhibition, % at 24.9 µM. 300,000 tested, 0.92% active. AID 602252;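 active = mean inhibition of at least 30% with at least half of replicates also reaching 30%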;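 note: 0% = DMSO neutral control and 100% = excess unlabeled competitor peptide PRC23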
CAL PDZ FP-2: human CAL PDZ-peptide interaction inhibition. purified CAL PDZ, TMR-peptide fluorescence polarization, 1 h. Q9HD26. inhibition, % at 20 µM. 330,000 tested, 0.02% active;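 active = highest replicate inhibition of at least 40%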;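 note: plate controls were DMSO neutral control wells for no effect and unlabeled competitor peptide control wells for full effect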
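Material: tagged CAL PDZ protein CerCALP, purified; buffer or medium: sodium phosphate/NaCl buffer pH 7.4 with TCEP, IgG, Thesit; also added: fluorescent TMR peptide probe; schedule: 1 h incubation at room temperature before polarization reading; technique: fluorescence polarization from S- and P-plane intensities, G-factor corrected; control set: unlabelled peptide and DMSO controls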
CFTR F508del cor: CFTR F508del correction in bronchial cells. AID 720511. 350,000 tested, 0.36% active. CFBE cells, YFP halide quenching; stimulated with forskolin plus potentiator P3; % fluorescence drop versus neutral controls. activity (quench increase), % at 7.58 µM;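 active = mean added fluorescence quench of at least 8% versus neutral control, with both replicates also reaching 8%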;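 note: cells transiently co-express mutant CFTR-F508del with the halide-sensitive YFP; corrector assay measuring rescue of mutant channel to the surface after 24 h compound exposure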
ARNT-TACC3 inh: disruptors of human ARNT/TACC3 interaction; AID 623870; inhibition, % at 9.99 µM; 390,000 tested, 0.66% active; AlphaScreen His-ARNT PAS-B/GST-TACC3 binding, luminescence; TACC3 fragment carries E629A point mutation;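 active = mean inhibition of replicates at least 50% and at least half of replicates each reaching 50%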;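 note: 0% = complete ARNT plus TACC3 wells and 100% = ARNT alone without TACC3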
miR122 inh: inhibitors of miR-122 in Huh7 cells; Huh7 miR-122 Renilla luciferase sensor, 48 h; neutral wells = 0, positive control = 100; activation (reporter increase), % at 12.5 µM; 340,000 tested, 0.3% active; AID 602342;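 active = mean replicate activation score at least 90 and every replicate individually at or above 90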;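 note: higher luciferase means less miR-122 activity so hits act as miR-122 inhibitors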
PGC1a acetyl inh: modulators of PGC1a acetylation; 350,000 tested, 0.17% active; U2OS PGC1a acetylation, AlphaScreen anti-acetyl-lysine; with virally co-expressed GCN5 acetyltransferase; inhibition, % at 15.6 µM; AID 651687;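 active = every replicate shows inhibition of at least 40%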;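 note: 0% = neutral control wells and 100% = positive control wells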
* marks the source's active call; other numbers are inactive results; [ ] = another dose, or the depositor's remark.

Results for Cc1ccc(S(=O)(=O)NCc2ccco2)cc1C ?
CAL PDZ FP-1: -3; CAL PDZ FP-2: -2; ARNT-TACC3 inh: -1; miR122 inh: 39; PGC1a acetyl inh: -2

What do the screens show for `COc1ccc(C#Cc2ccc3c(c2)O[C@@H](CN(C)C(C)=O)[C@@H](C)CN([C@H](C)CO)S3(=O)=O)cc1`?
CFTR F508del cor: 2; ARNT-TACC3 inh: -4; miR122 inh: 3[16.7 µM]; PGC1a acetyl inh: 9

How did CCOC(=O)N1CCN(CCC(=O)Nc2ccc(OC)cc2OC)CC1 do in these assays?
CAL PDZ FP-1: -4; CAL PDZ FP-2: -3; CFTR F508del cor: -1; ARNT-TACC3 inh: 2; miR122 inh: -2; PGC1a acetyl inh: 5

Results for CCCC(O)(c1ccc(Cl)cc1)C(CN1CCOCC1)c1ccccc1 (stereo not given) ?
CAL PDZ FP-2: -2; CFTR F508del cor: 1; ARNT-TACC3 inh: 46*; miR122 inh: 5; PGC1a acetyl inh: -2

Results for COC(=O)c1sc2nc(C)nc(SCC(=O)C(C)(C)C)c2c1C ?
CAL PDZ FP-1: 43*; CAL PDZ FP-2: -1; CFTR F508del cor: 2; ARNT-TACC3 inh: -2; PGC1a acetyl inh: 6

What do the screens show for `Cc1ccc(-c2nc(NC(=O)c3nn(C)cc3[N+](=O)[O-])sc2C)cc1C`?
CAL PDZ FP-1: -5; CAL PDZ FP-2: -1; CFTR F508del cor: -2; ARNT-TACC3 inh: -4; miR122 inh: 0; PGC1a acetyl inh: 91*

How did Cc1noc(C)c1COc1ccc(C(=O)NNC(=O)c2ccccc2)cc1 do in these assays?
CAL PDZ FP-2: -1; CFTR F508del cor: 9.6*; ARNT-TACC3 inh: -5; miR122 inh: 18; PGC1a acetyl inh: -5

Results for C[n+]1c(-c2ccccc2)cc2c(=Cc3ccccc3)c3ccccc3n21 ?
CAL PDZ FP-1: 2; CAL PDZ FP-2: 3; CFTR F508del cor: 4; ARNT-TACC3 inh: 24

How did CCN1C(=O)CS/C1=N\S(=O)(=O)c1ccc(C)cc1 do in these assays?
CAL PDZ FP-1: -2; CAL PDZ FP-2: 2; CFTR F508del cor: 2; ARNT-TACC3 inh: 4; miR122 inh: -3; PGC1a acetyl inh: 6

What do the screens show for `CSc1nc2nccc(/C=C\c3ccccc3)n2n1`?
CAL PDZ FP-1: -3; CAL PDZ FP-2: -3; ARNT-TACC3 inh: -3; miR122 inh: 0; PGC1a acetyl inh: 50*

Results for CCC(=O)N(C)C[C@@H]1Oc2cc(-c3ccccc3OC)ccc2S(=O)(=O)N([C@H](C)CO)C[C@@H]1C ?
CFTR F508del cor: -2; ARNT-TACC3 inh: 0; miR122 inh: 3[16.7 µM]; PGC1a acetyl inh: 2

Results for CC1(C)N([O-])C(c2ccccc2)=C[N+](=O)C1(C)C ?
CAL PDZ FP-1: 0; CAL PDZ FP-2: -3; ARNT-TACC3 inh: 0; miR122 inh: -4

Results for CSCC[C@H](NC(=O)c1cccs1)c1nnc2ccccn12 ?
CAL PDZ FP-1: -1; CAL PDZ FP-2: -3; CFTR F508del cor: 2; ARNT-TACC3 inh: -10; miR122 inh: -3; PGC1a acetyl inh: 9

Results for Cc1onc(-c2c(Cl)cccc2Cl)c1C(=O)N1CCN(c2ccccc2)CC1 ?
CAL PDZ FP-1: 2; CAL PDZ FP-2: -3; CFTR F508del cor: 2

Results for O=C(O)CNC(=O)C1(N2C(=O)c3ccccc3C2=O)CCCC1 ?
CAL PDZ FP-1: -3; CAL PDZ FP-2: 0; CFTR F508del cor: -3; ARNT-TACC3 inh: -4; miR122 inh: 100*; PGC1a acetyl inh: 1

How did CCOC(=O)C1=C(C)NC(C)=C(C(=O)OCC)C1C(=O)OCC(=O)NCc1ccccc1 do in these assays?
CAL PDZ FP-2: -1; CFTR F508del cor: 1; miR122 inh: -4; PGC1a acetyl inh: 14

How did CC(C)C(=O)Nc1ccc(-c2nc3ccccc3c(=O)o2)cc1 do in these assays?
CAL PDZ FP-1: -8; CAL PDZ FP-2: -2; CFTR F508del cor: 0; ARNT-TACC3 inh: 16*; PGC1a acetyl inh: -17

Results for c1n[nH]c(NC2=NCCC2)n1 ?
CAL PDZ FP-1: 3; CAL PDZ FP-2: -3; ARNT-TACC3 inh: 61*; miR122 inh: 2; PGC1a acetyl inh: 0
